Measured values from ChEMBL document CHEMBL4145644 (J Nat Prod, 2018).

How the values were obtained:
[1] = test system: Staphylococcus aureus; experiment: Antimicrobial activity against Staphylococcus aureus KB210 ATCC 6538p assessed as zone of inhibition at 1 ug/disc measured after 24 to 48 hrs by paper disc method; assay type: functional; conditions: read-out: IZ
In short: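 Nutrient agar (0.5% peptone, 0.5% meat extract, 0.8% agar, pH 7.0) inoculated at 0.2% with S. aureus ATCC 6538p. 6 mm filter discs impregnated with 10 μL compound solution were applied. Plates were incubated at 37 °C for 24 h and inhibition zones were measured.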

[2] = test system: Bacillus spizizenii; experiment: Antimicrobial activity against Bacillus subtilis KB211 ATCC 6633 assessed as zone of inhibition at 1 ug/disc measured after 24 to 48 hrs by paper disc method; assay type: functional; conditions: ATCC 6633 KB211, read-out: IZ
In short: (§1)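 Bacteria on nutrient agar (0.5% peptone, 0.5% meat extract, 0.8% agar, pH 7.0), 37 °C, 24 h. Inoculum 0.5% for B. subtilis, E. coli, K. pneumoniae, P. vulgaris; 0.2% for K. rhizophila. 6 mm discs carrying 10 μL compound solution. Zone of inhibition measured.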

[3] = test system: Kocuria rhizophila; experiment: Antimicrobial activity against Kocuria rhizophila KB212 ATCC 9341 assessed as zone of inhibition at 1 ug/disc measured after 24 to 48 hrs by paper disc method; assay type: functional, Kocuria rhizophila DC2201; conditions: read-out: IZ; in short: as §1
[4] = test system: Mycolicibacterium smegmatis; experiment: Antimicrobial activity against Mycobacterium smegmatis KB42 assessed as zone of inhibition at 1 ug/disc measured after 24 to 48 hrs by paper disc method; assay type: functional; conditions: read-out: IZ
[5] = test system: Escherichia coli; experiment: Antimicrobial activity against Escherichia coli KB213 NIHJ assessed as zone of inhibition at 1 ug/disc measured after 24 to 48 hrs by paper disc method; assay type: functional; conditions: read-out: IZ; in short: as §1
[6] = test system: Klebsiella pneumoniae; experiment: Antimicrobial activity against Klebsiella pneumoniae KB214 ATCC 10031 assessed as zone of inhibition at 1 ug/disc measured after 24 to 48 hrs by paper disc method; assay type: functional; conditions: read-out: IZ
In short: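 Paper disc diffusion with 6 mm sterile filter discs, each loaded with 10 μL of compound solution and placed on nutrient agar (0.5% peptone, 0.5% meat extract, 0.8% agar, pH 7.0). Plates seeded with 0.5% inoculum and incubated at 37 °C for 24 h. Inhibition zone diameters measured after incubation.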

[7] = test system: Pseudomonas aeruginosa; experiment: Antimicrobial activity against Pseudomonas aeruginosa KB359 NBRC 12582 assessed as zone of inhibition at 1 ug/disc measured after 24 to 48 hrs by paper disc method; assay type: functional; conditions: read-out: IZ
In short: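 Pseudomonas aeruginosa NBRC 12582 on nutrient agar (0.5% peptone, 0.5% meat extract, 0.8% agar, pH 7.0), 1.0% inoculation, 37 °C, 24 h. Discs (6 mm) impregnated with 10 μL compound solution placed on plate. Inhibition zones measured.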

[8] = test system: Xanthomonas campestris; experiment: Antimicrobial activity against Xanthomonas campestris pv. oryzae KB88 assessed as zone of inhibition at 1 ug/disc measured after 24 to 48 hrs by paper disc method; assay type: functional; conditions: read-out: IZ
In short: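 Paper disc diffusion with 6 mm sterile filter discs, each loaded with 10 μL of compound solution and placed on nutrient agar (0.5% peptone, 0.5% meat extract, 0.8% agar, pH 7.0). Plates seeded with 1.0% inoculum and incubated at 27 °C for 24 h. Inhibition zone diameters measured after incubation.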

[9] = test system: Proteus vulgaris; experiment: Antimicrobial activity against Proteus vulgaris KB127 NBRC 3167 assessed as zone of inhibition at 1 ug/disc measured after 24 to 48 hrs by paper disc method; assay type: functional; conditions: read-out: IZ; in short: as §1
[10] = test system: Candida albicans; experiment: Antimicrobial activity against Candida albicans KF1 ATCC 64548 assessed as zone of inhibition at 10 ug/disc measured after 24 to 48 hrs by paper disc method; assay type: functional; conditions: read-out: IZ
[11] = test system: Saccharomyces cerevisiae; experiment: Antimicrobial activity against Saccharomyces cerevisiae KF237 ATCC 9763 assessed as zone of inhibition at 10 ug/disc measured after 24 to 48 hrs by paper disc method; assay type: functional; conditions: read-out: IZ
[12] = test system: Saccharomyces cerevisiae; experiment: Antimicrobial activity against Saccharomyces cerevisiae BY4741 assessed as zone of inhibition at 10 ug/disc measured after 24 to 48 hrs by paper disc method; assay type: functional; conditions: read-out: IZ
In short: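 S. cerevisiae BY4741 spread on YPD agar (1% yeast extract, 2% peptone, 2% glucose, 1.5% agar) at 1% inoculation. Sterile 6 mm filter discs loaded with 10 μL compound solution were placed on the plates. Plates were incubated at 27 °C for 48 h, then inhibition zones were measured.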

[13] = test system: Saccharomyces cerevisiae; experiment: Antimicrobial activity against Saccharomyces cerevisiae BY25929 harboring yrr2/yrs1/pdr1/pdr3 deletion mutant assessed as zone of inhibition at 10 ug/disc measured after 24 to 48 hrs by paper disc method; assay type: functional; conditions: read-out: IZ
In short: (§2)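 Paper disc diffusion with 6 mm sterile filter discs, each loaded with 10 μL of compound solution and placed on agar plates. Plates incubated at 27 or 37 °C for 24−48 h, then inhibition zones measured.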

[14] = test system: Saccharomyces cerevisiae; experiment: Antimicrobial activity against Saccharomyces cerevisiae harboring 12genedelta0HSR-iERG6 mutant assessed as zone of inhibition at 10 ug/disc measured after 24 to 48 hrs by paper disc method; assay type: functional; conditions: read-out: IZ; in short: as §2
[15] = test system: Aspergillus niger; experiment: Antimicrobial activity against Aspergillus niger KF103 ATCC 6275 assessed as zone of inhibition at 10 ug/disc measured after 24 to 48 hrs by paper disc method; assay type: functional; conditions: read-out: IZ
[16] = test system: Mucor racemosus; experiment: Antimicrobial activity against Mucor racemosus KF223 assessed as zone of inhibition at 10 ug/disc measured after 24 to 48 hrs by paper disc method; assay type: functional; conditions: read-out: IZ
[17] = test system: Acholeplasma laidlawii; experiment: Antimicrobial activity against Acholeplasma laidlawii KB174 PG8 assessed as zone of inhibition at 1 ug/disc measured after 24 to 48 hrs by paper disc method; assay type: functional; conditions: read-out: IZ

Compound: C[C@@H](O)[C@H]1C(=O)N2C(C(=O)O)=C(S[C@@H]3CN[C@H](C(=O)N(C)C)C3)[C@H](C)[C@H]12
- zone of inhibition at 1 µg/disc [1]: 35.2 mm
- zone of inhibition at 1 µg/disc [2]: 24.1 mm
- zone of inhibition at 1 µg/disc [3]: 38 mm
- zone of inhibition at 1 µg/disc [4]: 9.5 mm
- zone of inhibition at 1 µg/disc [5]: 31 mm
- zone of inhibition at 1 µg/disc [6]: 27 mm
- zone of inhibition at 1 µg/disc [7]: 47.3 mm
- zone of inhibition at 1 µg/disc [8]: 31.6 mm
- zone of inhibition at 1 µg/disc [9]: 37.8 mm

Compound: C[C@@H]1[C@H](O)[C@@H](C)/C=C/C=C/C=C/C=C/C=C/C=C/C=C/[C@H](O[C@@H]2O[C@H](C)[C@@H](O)[C@H](N)[C@@H]2O)C[C@@H]2O[C@](O)(C[C@@H](O)C[C@@H](O)[C@H](O)CC[C@@H](O)C[C@@H](O)CC(=O)O[C@H]1C)C[C@H](O)[C@H]2C(=O)O [AMPHOTERICIN B]
- zone of inhibition at 10 µg/disc [10]: 13 mm
- zone of inhibition at 10 µg/disc [11]: 14.5 mm
- zone of inhibition at 10 µg/disc [12]: 8.2 mm
- zone of inhibition at 10 µg/disc [13]: 11.7 mm
- zone of inhibition at 10 µg/disc [14]: 9.8 mm
- zone of inhibition at 10 µg/disc [15]: 16.1 mm
- zone of inhibition at 10 µg/disc [16]: 15.1 mm

Compound: CC[C@H]1OC(=O)[C@H](C)[C@@H](O[C@H]2C[C@@](C)(OC)[C@@H](O)[C@H](C)O2)[C@H](C)[C@@H](O[C@@H]2O[C@H](C)C[C@H](N(C)C)[C@H]2O)[C@](C)(O)C[C@@H](C)C(=O)[C@H](C)[C@@H](O)[C@]1(C)O [ERYTHROMYCIN]
- zone of inhibition at 1 µg/disc [17]: 28 mm
